According to ChEMBL document CHEMBL4118234, “Synthesis and biological evaluation of irreversible EGFR tyrosine kinase inhibitors containing pyrido[3,4-d]pyrimidine scaffold” (Bioorg Med Chem, 2018):

How the values were obtained:
A549 = assay: Cytotoxicity against human A549 cells harboring wild type EGFR assessed as reduction in cell viability after 72 hrs by MTT assay; assay type: cell-based; conditions: A549, 72 h
Procedure, shortened: (§1)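 Cells were kept in RPMI-1640 with 10% heat-inactivated FBS, plus 1% of 100 mM sodium pyruvate for HCC827, at 37 °C and 5% CO2. They were seeded at 3000-5000 per well and pre-incubated 24 h. Final compound concentrations were 0.33, 1, 33, 100, 333, 1000, 3333, 10000 nM for 72 h. MTT was added for 4 h, formazan dissolved in DMSO, and OD read at 490 nm. Inhibition ratios were taken against control culture, and IC50 calculated from them. At least three experiments were run in triplicate.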

[1] = target: Epidermal growth factor receptor (Homo sapiens, UniProt P00533, L858R/T790M); assay: Inhibition of EGFR L858R/T790M double mutant (unknown origin) using Poly(Glu,Tyr) as substrate after 40 mins by Kinase-Glo luminescence assay
Epidermal growth factor receptor (Homo sapiens, UniProt P00533, L858R/T790M), sequence (P00533 25-1210 T790M/L858R limits assumed): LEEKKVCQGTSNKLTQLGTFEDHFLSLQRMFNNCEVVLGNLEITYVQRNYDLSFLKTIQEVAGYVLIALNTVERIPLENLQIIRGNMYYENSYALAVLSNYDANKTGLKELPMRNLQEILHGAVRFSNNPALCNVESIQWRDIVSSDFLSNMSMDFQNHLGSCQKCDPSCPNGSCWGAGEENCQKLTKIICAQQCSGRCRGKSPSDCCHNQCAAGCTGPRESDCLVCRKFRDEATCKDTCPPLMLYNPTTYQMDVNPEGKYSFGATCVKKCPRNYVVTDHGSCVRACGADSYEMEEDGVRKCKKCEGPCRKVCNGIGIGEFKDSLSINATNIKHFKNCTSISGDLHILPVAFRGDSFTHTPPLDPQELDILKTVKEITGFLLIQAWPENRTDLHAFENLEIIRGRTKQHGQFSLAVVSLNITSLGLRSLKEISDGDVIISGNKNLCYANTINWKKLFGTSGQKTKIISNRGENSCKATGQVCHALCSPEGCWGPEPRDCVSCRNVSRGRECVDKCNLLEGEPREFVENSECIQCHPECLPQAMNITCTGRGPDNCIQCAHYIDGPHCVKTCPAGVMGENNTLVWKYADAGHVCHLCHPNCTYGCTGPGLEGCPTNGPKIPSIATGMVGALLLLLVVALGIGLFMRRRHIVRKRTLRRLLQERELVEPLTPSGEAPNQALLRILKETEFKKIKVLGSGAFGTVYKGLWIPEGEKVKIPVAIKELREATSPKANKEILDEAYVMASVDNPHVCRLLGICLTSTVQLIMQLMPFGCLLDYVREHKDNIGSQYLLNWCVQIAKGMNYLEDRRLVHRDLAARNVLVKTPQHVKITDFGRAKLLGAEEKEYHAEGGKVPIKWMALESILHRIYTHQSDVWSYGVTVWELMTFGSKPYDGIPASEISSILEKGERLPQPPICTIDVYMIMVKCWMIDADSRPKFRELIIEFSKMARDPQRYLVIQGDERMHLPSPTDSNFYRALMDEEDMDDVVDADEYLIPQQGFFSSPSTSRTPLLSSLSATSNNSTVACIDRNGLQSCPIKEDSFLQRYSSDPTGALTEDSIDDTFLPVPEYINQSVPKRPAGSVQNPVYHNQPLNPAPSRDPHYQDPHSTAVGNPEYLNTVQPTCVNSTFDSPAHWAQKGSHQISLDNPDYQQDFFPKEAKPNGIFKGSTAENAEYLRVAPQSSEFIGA

[2] = Solubility of the compound; assay type: physicochemical
HCC827 [3] = assay: Antiproliferative activity against human HCC827 cells harboring EGFR E746 to A750 deletion mutant after 72 hrs by MTT assay; assay type: functional, cell-based; conditions: HCC827, 72 h; procedure, shortened: as §1
[4] = target: Epidermal growth factor receptor (Homo sapiens, UniProt P00533); assay: Inhibition of wild type EGFR (unknown origin) using Poly(Glu,Tyr) as substrate after 40 mins by Kinase-Glo luminescence assay
Epidermal growth factor receptor (Homo sapiens, UniProt P00533), sequence (P00533 whole entry): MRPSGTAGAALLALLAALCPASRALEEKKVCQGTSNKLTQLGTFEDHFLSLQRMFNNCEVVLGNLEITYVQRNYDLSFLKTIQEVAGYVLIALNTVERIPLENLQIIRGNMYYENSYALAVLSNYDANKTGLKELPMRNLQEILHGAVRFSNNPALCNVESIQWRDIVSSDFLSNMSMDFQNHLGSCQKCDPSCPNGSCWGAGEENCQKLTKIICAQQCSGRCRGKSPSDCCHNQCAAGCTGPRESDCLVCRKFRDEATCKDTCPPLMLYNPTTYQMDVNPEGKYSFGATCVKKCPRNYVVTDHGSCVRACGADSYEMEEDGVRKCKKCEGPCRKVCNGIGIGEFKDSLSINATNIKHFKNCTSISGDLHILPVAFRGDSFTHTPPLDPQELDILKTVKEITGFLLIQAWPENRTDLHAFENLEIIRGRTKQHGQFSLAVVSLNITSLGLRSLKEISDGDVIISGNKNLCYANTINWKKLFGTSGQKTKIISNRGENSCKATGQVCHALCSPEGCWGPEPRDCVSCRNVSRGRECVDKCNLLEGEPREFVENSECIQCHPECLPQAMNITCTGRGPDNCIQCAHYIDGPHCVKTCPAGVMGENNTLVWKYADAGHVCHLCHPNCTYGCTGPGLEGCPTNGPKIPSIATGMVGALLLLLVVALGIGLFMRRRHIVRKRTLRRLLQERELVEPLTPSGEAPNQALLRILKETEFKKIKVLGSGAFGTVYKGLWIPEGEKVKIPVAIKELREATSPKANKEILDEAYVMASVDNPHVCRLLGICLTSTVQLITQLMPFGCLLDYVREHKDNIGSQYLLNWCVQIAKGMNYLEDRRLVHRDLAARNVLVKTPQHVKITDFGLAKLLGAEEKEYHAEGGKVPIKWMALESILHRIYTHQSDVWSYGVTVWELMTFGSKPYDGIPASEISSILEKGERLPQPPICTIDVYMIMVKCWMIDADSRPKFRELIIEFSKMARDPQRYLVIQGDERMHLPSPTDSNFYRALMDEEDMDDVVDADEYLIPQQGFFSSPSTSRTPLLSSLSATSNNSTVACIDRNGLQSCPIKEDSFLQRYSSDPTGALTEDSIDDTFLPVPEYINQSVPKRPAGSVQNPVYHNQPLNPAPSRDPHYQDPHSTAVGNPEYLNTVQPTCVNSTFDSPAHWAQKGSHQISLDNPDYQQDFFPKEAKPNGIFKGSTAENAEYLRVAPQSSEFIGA

[5] = system: Epidermal growth factor receptor (Homo sapiens), P00533 [L858R,T790M,C797S]; assay: Inhibition of EGFR L858R/T790M/C797S triple mutant (unknown origin) at 500 nM using Poly(Glu,Tyr) as substrate after 40 mins by Kinase-Glo luminescence assay relative to control
Epidermal growth factor receptor (Homo sapiens), P00533 [L858R,T790M,C797S], sequence (P00533 whole entry T790M/C797S/L858R): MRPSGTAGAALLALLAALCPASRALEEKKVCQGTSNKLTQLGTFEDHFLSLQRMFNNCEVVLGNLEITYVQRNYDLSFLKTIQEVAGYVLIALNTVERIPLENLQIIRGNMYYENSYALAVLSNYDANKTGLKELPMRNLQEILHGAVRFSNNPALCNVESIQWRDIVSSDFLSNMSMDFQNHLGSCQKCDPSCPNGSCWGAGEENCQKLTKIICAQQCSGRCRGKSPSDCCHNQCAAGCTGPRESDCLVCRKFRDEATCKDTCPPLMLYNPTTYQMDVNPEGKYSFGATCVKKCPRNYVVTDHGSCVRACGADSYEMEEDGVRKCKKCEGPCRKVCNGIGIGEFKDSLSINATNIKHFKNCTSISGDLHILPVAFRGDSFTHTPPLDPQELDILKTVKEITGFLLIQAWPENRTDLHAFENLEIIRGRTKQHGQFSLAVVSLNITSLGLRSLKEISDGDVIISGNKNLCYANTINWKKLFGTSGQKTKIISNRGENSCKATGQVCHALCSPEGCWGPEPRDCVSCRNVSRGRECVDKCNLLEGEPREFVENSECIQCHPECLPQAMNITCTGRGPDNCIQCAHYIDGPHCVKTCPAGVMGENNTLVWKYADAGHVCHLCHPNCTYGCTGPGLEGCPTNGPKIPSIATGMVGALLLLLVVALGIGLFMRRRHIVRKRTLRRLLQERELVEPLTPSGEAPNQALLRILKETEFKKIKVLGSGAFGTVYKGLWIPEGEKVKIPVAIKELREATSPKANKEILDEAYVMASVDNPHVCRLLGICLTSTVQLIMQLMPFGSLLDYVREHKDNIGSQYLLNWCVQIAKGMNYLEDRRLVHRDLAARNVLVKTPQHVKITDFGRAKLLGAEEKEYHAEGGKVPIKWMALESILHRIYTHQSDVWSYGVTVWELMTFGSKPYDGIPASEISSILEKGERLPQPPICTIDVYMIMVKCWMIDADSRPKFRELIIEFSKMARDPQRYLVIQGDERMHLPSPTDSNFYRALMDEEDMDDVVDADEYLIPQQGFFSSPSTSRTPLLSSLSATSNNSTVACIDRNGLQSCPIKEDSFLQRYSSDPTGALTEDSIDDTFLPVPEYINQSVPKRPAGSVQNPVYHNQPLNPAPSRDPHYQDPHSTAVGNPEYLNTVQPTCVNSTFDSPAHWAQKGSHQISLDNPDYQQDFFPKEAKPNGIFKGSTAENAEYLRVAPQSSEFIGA
Procedure, shortened: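 The reaction ran 40 min at 30 °C in 40 mM Tris pH 7.4, 10 mM MgCl2, 0.1 mg/mL BSA, 1 mM DTT, 10 µM ATP, 25 ng kinase, and 0.2 mg/mL poly(Glu,Tyr); final DMSO was 1%. Remaining ATP was read by Kinase-Glo Plus luminescence. Inhibition was scored relative to no-compound and no-enzyme signals. At least two experiments were run.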

[6] = target: Epidermal growth factor receptor (Homo sapiens, UniProt P00533, L858R); assay: Inhibition of EGFR L858R mutant (unknown origin) using Poly(Glu,Tyr) as substrate after 40 mins by Kinase-Glo luminescence assay
Epidermal growth factor receptor (Homo sapiens, UniProt P00533, L858R), sequence (P00533 25-1210 L858R limits assumed): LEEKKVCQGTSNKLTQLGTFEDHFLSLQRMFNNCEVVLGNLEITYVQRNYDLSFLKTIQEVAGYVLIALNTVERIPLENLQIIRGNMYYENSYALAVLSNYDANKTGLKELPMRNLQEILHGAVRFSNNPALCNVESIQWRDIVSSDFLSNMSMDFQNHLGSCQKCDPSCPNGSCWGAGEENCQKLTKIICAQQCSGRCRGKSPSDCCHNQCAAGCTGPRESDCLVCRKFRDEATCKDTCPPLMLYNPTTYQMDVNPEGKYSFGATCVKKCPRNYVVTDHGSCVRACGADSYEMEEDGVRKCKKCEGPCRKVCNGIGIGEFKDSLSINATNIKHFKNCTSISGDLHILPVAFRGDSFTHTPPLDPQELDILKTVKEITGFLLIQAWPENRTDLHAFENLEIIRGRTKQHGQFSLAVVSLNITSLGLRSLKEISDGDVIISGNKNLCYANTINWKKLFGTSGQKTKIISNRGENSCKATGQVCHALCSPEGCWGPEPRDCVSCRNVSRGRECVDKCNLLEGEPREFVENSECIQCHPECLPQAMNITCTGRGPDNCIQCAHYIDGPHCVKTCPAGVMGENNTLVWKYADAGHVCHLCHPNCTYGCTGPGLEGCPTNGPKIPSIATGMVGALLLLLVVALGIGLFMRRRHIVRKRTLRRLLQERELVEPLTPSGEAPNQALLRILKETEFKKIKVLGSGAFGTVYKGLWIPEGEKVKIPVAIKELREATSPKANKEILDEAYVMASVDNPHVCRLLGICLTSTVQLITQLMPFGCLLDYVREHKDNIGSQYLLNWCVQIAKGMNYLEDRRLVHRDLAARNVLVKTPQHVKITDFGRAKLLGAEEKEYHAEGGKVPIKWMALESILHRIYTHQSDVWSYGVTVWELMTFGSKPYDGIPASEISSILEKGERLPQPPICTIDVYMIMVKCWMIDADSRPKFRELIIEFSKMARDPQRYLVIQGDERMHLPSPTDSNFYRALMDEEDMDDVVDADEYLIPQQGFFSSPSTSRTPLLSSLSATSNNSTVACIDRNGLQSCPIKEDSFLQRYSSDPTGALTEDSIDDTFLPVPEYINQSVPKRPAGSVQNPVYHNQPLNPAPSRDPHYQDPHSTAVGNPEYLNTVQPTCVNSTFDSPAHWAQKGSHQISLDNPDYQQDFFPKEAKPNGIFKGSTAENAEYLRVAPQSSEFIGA

NCI-H1975 [7] = assay: Antiproliferative activity against human NCI-H1975 cells harboring EGFR L858R/T790M double mutant after 72 hrs by MTT assay; assay type: functional, cell-based; conditions: NCI-H1975, 72 h; procedure, shortened: as §1
[8] = target: Epidermal growth factor receptor (Homo sapiens, UniProt P00533, C797S/L858R/T790M); assay: Inhibition of EGFR L858R/T790M/C797S triple mutant (unknown origin) using Poly(Glu,Tyr) as substrate after 40 mins by Kinase-Glo luminescence assay
HCC827 [9] = assay: Induction of apoptosis in human HCC827 cells harboring EGFR E746 to A750 deletion mutant assessed as early apoptotic cells at 3 uM after 24 hrs by Annexin V-FITC/propidium iodide staining based flow cytometry (reference value: 1.34 to 1.67%); assay type: functional
HCC827 [10] = assay: Induction of apoptosis in human HCC827 cells harboring EGFR E746 to A750 deletion mutant assessed as late apoptotic cells at 3 uM after 24 hrs by Annexin V-FITC/propidium iodide staining based flow cytometry (reference value: 23.66 to 27.14%); assay type: functional
NCI-H1975 [11] = assay: Antiproliferative activity against human NCI-H1975 cells harboring EGFR L858R/T790M double mutant at 10 uM after 72 hrs by MTT assay relative to control; assay type: functional; procedure, shortened: as §1
HCC827 [12] = assay: Antiproliferative activity against human HCC827 cells harboring EGFR E746 to A750 deletion mutant at 10 uM after 72 hrs by MTT assay relative to control; assay type: functional; procedure, shortened: as §1

Row | SMILES | IC50 (A549) [nM] | IC50 [1] [nM] | solubility [2] | IC50 (HCC827 [3]) [nM] | IC50 [4] [nM] | IC50 [6] [nM] | IC50 (NCI-H1975 [7]) [nM] | also measured
1 | C=CC(=O)N1CC[C@@H](Nc2nc(Nc3ccccc3)nc3cnc(Nc4ccc(N5CCN(C)CC5)cn4)cc23)C1 | 650 | 106 | Soluble | 170 | 3.3 | 4.6 | 440 | inhibition [5]: < 50%; IC50 [8]: > 500 nM
2 | C=CC(=O)Nc1cc(Nc2nccc(-c3cn(C)c4ccccc34)n2)c(OC)cc1N(C)CCN(C)C [OSIMERTINIB] | 530 | – | – | 27 | – | – | […] | Activity (HCC827 [9]): 8.28%; Activity (HCC827 [10]): 68.1%
3 | C=CC(=O)N[C@H]1CCN(c2nc(Nc3ccccc3)nc3cnc(Nc4ccc(N5CCN(C)CC5)cn4)cc23)C1 | 640 | 26.5 | Soluble | 69 | 1.5 | 3.2 | 850 | IC50 [8]: 285 nM
4 | C=CC(=O)N[C@@H]1CCN(c2nc(Nc3ccccc3)nc3cnc(Nc4ccc(N5CCN(C)CC5)cn4)cc23)C1 | 1190 | 36.6 | Soluble | 20 | 2.7 | 4.7 | 1440 | –
5 | C=CC(=O)N[C@@H]1CCN(c2ncnc3cnc(Nc4ccc(N5CCN(C)CC5)cn4)cc23)C1 | – | – | – | 3520 | – | – | > 10000 | Activity (NCI-H1975 [11]): <50%
6 | C=CC(=O)N[C@H]1CCCN(c2nc(Nc3ccccc3)nc3cnc(Nc4ccc(N5CCN(C)CC5)cn4)cc23)C1 | 810 | 361 | Soluble | 73 | 12 | 14.2 | 1400 | inhibition [5]: < 50%; IC50 [8]: > 500 nM
7 | C=CC(=O)Nc1cccc(Nc2cc3c(N4CCCC4)nc(Nc4cccc(F)c4)nc3cn2)n1 | – | – | Insoluble | > 10000 | – | – | – | Activity (HCC827 [12]): <50%
8 | C=CC(=O)Nc1cccc(Nc2cc3c(N4CCCC4)nc(OCC4CCOCC4)nc3cn2)n1 | – | – | Insoluble | 8700 | – | – | – | –
9 | C=CC(=O)Nc1cccc(Nc2cc3c(N4CCCC4)nc(Nc4ccccc4)nc3cn2)n1 | – | – | Insoluble | > 10000 | – | – | – | Activity (HCC827 [12]): <50%
10 | C=CC(=O)N[C@@H]1CCCN(c2nc(Nc3ccccc3)nc3cnc(Nc4ccc(N5CCN(C)CC5)cn4)cc23)C1 | 810 | 164 | Soluble | 54 | 5.4 | 6.5 | 1750 | inhibition [5]: < 50%; IC50 [8]: > 500 nM
11 | C=CC(=O)N[C@@H]1CCN(c2ncnc3cnc(Nc4ccc(OCCOC)cc4OC)cc23)C1 | – | – | – | > 10000 | – | – | – | Activity (HCC827 [12]): <50%
12 | C=CC(=O)Nc1cccc(Nc2cc3c(N4CCCC4)nc(OC4CCOCC4)nc3cn2)n1 | – | – | Insoluble | 2740 | – | – | – | –
13 | C=CC(=O)N1CC[C@H](Nc2nc(Nc3ccccc3)nc3cnc(Nc4ccc(N5CCN(C)CC5)cn4)cc23)C1 | 1670 | 238 | Soluble | 270 | 9.9 | 10.8 | 860 | inhibition [5]: < 50%; IC50 [8]: > 500 nM
14 | C=CC(=O)Nc1cccc(Nc2cc3c(N4CCCC4)nc(OCc4ccc(F)cc4)nc3cn2)n1 | – | – | Insoluble | > 10000 | – | – | – | –
15 | C=CC(=O)N[C@@H]1CCN(c2ncnc3cnc(Nc4ccc(OCCN(C)C)cc4OC)cc23)C1 | – | – | – | > 10000 | – | – | – | Activity (HCC827 [12]): <50%
16 | C=CC(=O)Nc1cccc(Nc2cc3c(N4CCCC4)nc(OCc4ccccc4)nc3cn2)n1 | – | – | Insoluble | > 10000 | – | – | – | –
17 | C=CC(=O)N[C@@H]1CCN(c2ncnc3cnc(Nc4ccc(N5CCN(C)CC5)cc4OC)cc23)C1 | – | – | – | > 10000 | – | – | – | Activity (HCC827 [12]): <50%
18 | C=CC(=O)Nc1cccc(Nc2cc3c(N4CCCC4)nc(OCC4CCCCC4)nc3cn2)n1 | – | – | Insoluble | > 10000 | – | – | – | –
